{"source": "ChEMBL document CHEMBL1125615", "about": "“A highly specific aldose reductase inhibitor, ethyl 1-benzyl-3-hydroxy-2(5H)-oxopyrrole-4-carboxylate, and its congeners” (J Med Chem, 1991)", "key": {"[1]": {"biological_target": "T1, Aldo-keto reductase family 1 member B1 (Homo sapiens, UniProt P15121)", "experiment": "In vitro inhibition of human placental aldose reductase.", "summary_of_the_method": "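Human placental aldose reductase, partly purified (placentae homogenized in 0.1 M K phosphate pH 7.0 with 5 mM 2-mercaptoethanol, spun 33000g, peak fractions pooled). Assay in 50 mM K phosphate pH 7.1 with 0.4 M ammonium sulfate, 0.067 mM NADPH, 1.0 mM DL-glyceraldehyde; enzyme set to 4 milliunits; NADPH oxidation at 340 nm, 25 °C, 10 min. IC50 by log linear regression.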"}, "[2]": {"experiment": "Physicochemical property was determined", "assay_type": "ADME"}, "[3]": {"biological_target": "T2, Aldo-keto reductase family 1 member A1 (Sus scrofa, UniProt P50578)", "T2 sequence (P50578 whole entry)": "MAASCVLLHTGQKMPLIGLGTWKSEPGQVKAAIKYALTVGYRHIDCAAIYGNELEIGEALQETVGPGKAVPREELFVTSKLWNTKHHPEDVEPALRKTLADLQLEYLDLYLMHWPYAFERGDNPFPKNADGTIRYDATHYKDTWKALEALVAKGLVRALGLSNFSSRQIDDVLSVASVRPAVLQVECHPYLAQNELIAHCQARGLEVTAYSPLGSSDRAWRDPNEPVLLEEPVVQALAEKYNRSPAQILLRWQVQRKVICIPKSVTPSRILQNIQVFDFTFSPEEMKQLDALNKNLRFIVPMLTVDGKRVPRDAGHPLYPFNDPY", "experiment": "(§1) Selectivity ratio measured as the IC50 ratio of aldehyde/aldose reductase values"}, "[4]": {"biological_target": "T3, Aldo-keto reductase family 1 member B1 (Rattus norvegicus, UniProt P07943)", "experiment": "(§2) Inhibitory activity measured against rat lens aldose reductase using 3-pyridinecarboxaldehyde as substrate"}, "[5]": {"experiment": "Inhibitory activity measured against pig kidney aldehyde reductase using 3-pyridinecarboxaldehyde as substrate", "summary_of_the_method": "(§3)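 Purified rat lens aldose reductase and homogeneous pig kidney aldehyde reductase, assayed in 50 mM K phosphate pH 7.0 with 0.1 mM NADPH and 5 mM 3-pyridinecarboxaldehyde; substrate-started, NADPH loss at 340 nm over 12 min, 25 °C. IC50 by log linear regression; selectivity = aldehyde IC50 / aldose IC50.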"}, "[6]": {"biological_target": "T1, Aldo-keto reductase family 1 member B1", "experiment": "Inhibitory activity measured in vitro against human placental aldose reductase at a concentration of 10e-5 M"}, "[7]": {"experiment": "as §2", "summary_of_the_method": "as §3"}, "[8]": {"species": "Rattus norvegicus", "experiment": "Percent inhibition of sorbitol accumulation in rat sciatic nerve was measured", "assay_type": "functional", "summary_of_the_method": "(§4)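 Streptozotocin 85 mg/kg i.v. at 0 h to induce diabetes in rats; compound 100 mg/kg orally at 4, 7 and 24 h; killed at 27 h. Sorbitol in sciatic nerve or lens compared with untreated diabetic rats, n = 6 per group; Student's t test.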"}, "[9]": {"biological_target": "T3, Aldo-keto reductase family 1 member B1", "experiment": "Inhibition of rat lens aldose reductase was measured"}, "[10]": {"biological_target": "T4, Aldo-keto reductase family 1 member A1 (Sus scrofa) (UniProt P50578)", "T4 sequence (whole entry)": "T2 sequence (P50578 whole entry)", "experiment": "Inhibitory activity measured against pig kidney aldehyde reductase using 3-pyridinecarboxaldehyde as substrate at 2e-4", "conditions": "concentration not given here", "summary_of_the_method": "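Pig kidney aldehyde reductase, purified to homogeneity, was tested at 2 × 10^-4 M inhibitor in 50 mM potassium phosphate pH 7.0 with 0.1 mM NADPH and 5 mM 3-pyridinecarboxaldehyde. The reaction was started with substrate, and NADPH loss was read at 340 nm for 12 min at 25 °C. The value is percent inhibition.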"}, "[11]": {"experiment": "Physicochemical property was determined; b=could not be measured", "assay_type": "ADME"}, "[12]": {"species": "Rattus norvegicus", "experiment": "Percent inhibition of sorbitol accumulation in rat lens was measured", "assay_type": "functional, Lens of camera-type eye", "summary_of_the_method": "as §4"}, "[13]": {"experiment": "as §1", "summary_of_the_method": "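Ratio of the pig kidney aldehyde reductase IC50 to the rat lens aldose reductase IC50. Both purified enzymes were assayed in 50 mM potassium phosphate pH 7.0 with 0.1 mM NADPH and 5 mM 3-pyridinecarboxaldehyde, started with substrate, reading NADPH loss at 340 nm for 12 min at 25 °C. IC50s came from log-linear regression.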"}}, "note": "Several values for one entry are separate records, joined by “and”; a condition that tells them apart may be missing. Equal entries are not always repeated."}
{"smiles": "CCOC(=O)C1=C(O)C(=O)N(Cc2ccc(Br)cc2)C1", "values": [{"measurement": "IC50", "setting": "[1]", "value": 500, "unit": "nM"}]}
{"smiles": "CC1CN(Cc2ccccc2)C(=O)C1=O", "note": "(configuration not stated)", "values": [{"measurement": "pKa", "setting": "[2]", "value": 10.6}]}
{"smiles": "CCCC(CCC)C(=O)O", "note": "[VALPROATE SODIUM]", "values": [{"measurement": "IC50", "setting": "[3]", "value": 89000, "unit": "nM"}, {"measurement": "IC50", "setting": "[4]", "value": 380000, "unit": "nM"}, {"measurement": "Selectivity ratio", "setting": "[5]", "value": 0.2}]}
{"smiles": "CCOC(=O)C1=C(O)C(=O)N(c2ccccc2)C1", "values": [{"measurement": "inhibition", "setting": "[6]", "value": 28, "unit": "%"}]}
{"smiles": "CCOC(=O)C1=C(O)C(=O)N(c2cccc3ccccc23)C1", "values": [{"measurement": "inhibition", "setting": "[6]", "value": 36, "unit": "%"}]}
{"smiles": "CCOC(=O)C1=C(O)C(=O)N(Cc2ccc(Cl)c(Cl)c2)C1", "values": [{"measurement": "IC50", "setting": "[1]", "value": 240, "unit": "nM"}]}
{"smiles": "CCOC(=O)C1=C(O)C(=O)N(Cc2ccncc2)C1", "values": [{"measurement": "Selectivity ratio", "setting": "[7]", "value": "> 1800"}, {"measurement": "Inhibition", "setting": "[8]", "value": 28, "unit": "%"}, {"measurement": "IC50", "setting": "[9]", "value": 110, "unit": "nM"}, {"measurement": "IC50", "setting": "[1]", "value": 200, "unit": "nM"}, {"measurement": "inhibition", "setting": "[10]", "value": 9, "unit": "%"}]}
{"smiles": "CCOC(=O)C1=C(O)C(=O)N(C2CCCCC2)C1", "values": [{"measurement": "inhibition", "setting": "[6]", "value": 22, "unit": "%"}]}
{"smiles": "O=C1CCN(Cc2ccccc2)C1=O", "values": [{"measurement": "pKa", "setting": "[11]", "value": "Could not be measured"}]}
{"smiles": "CCCOC(=O)C1=C(O)C(=O)N(Cc2ccccc2)C1", "values": [{"measurement": "IC50", "setting": "[1]", "value": 1900, "unit": "nM"}]}
{"smiles": "CSC1CN(Cc2ccccc2)C(=O)C1=O", "note": "(configuration not stated)", "values": [{"measurement": "pKa", "setting": "[2]", "value": 7.3}]}
{"smiles": "CS(=O)(=O)C1CN(Cc2ccccc2)C(=O)C1=O", "note": "(configuration not stated)", "values": [{"measurement": "pKa", "setting": "[2]", "value": 5.1}]}
{"smiles": "CCOC(=O)C1=C(O)C(=O)N([C@H](C)c2ccccc2)C1", "values": [{"measurement": "IC50", "setting": "[1]", "value": 840, "unit": "nM"}]}
{"smiles": "CCOC(=O)C1=C(O)C(=O)N(Cc2ccco2)C1", "values": [{"measurement": "IC50", "setting": "[1]", "value": 3300, "unit": "nM"}]}
{"smiles": "CCOC(=O)C1=C(O)C(=O)N(Cc2cccs2)C1", "values": [{"measurement": "IC50", "setting": "[1]", "value": 380, "unit": "nM"}]}
{"smiles": "O=C1NC(=O)C2(N1)c1ccccc1-c1ccc(F)cc12", "note": "(configuration not stated) [ALCONIL]", "values": [{"measurement": "IC50", "setting": "[3]", "value": 27, "unit": "nM"}, {"measurement": "IC50", "setting": "[4]", "value": 300, "unit": "nM"}, {"measurement": "Selectivity ratio", "setting": "[5]", "value": 0.1}]}
{"smiles": "CC(C)(C)OC(=O)C1=C(O)C(=O)N(Cc2cccs2)C1", "values": [{"measurement": "Inhibition", "setting": "[8]", "value": 37, "unit": "%"}, {"measurement": "inhibition", "setting": "[6]", "value": 9, "unit": "%"}, {"measurement": "Inhibition", "setting": "[12]", "value": 36, "unit": "%"}]}
{"smiles": "COC(=O)C1=C(O)C(=O)N(Cc2ccccc2)C1", "values": [{"measurement": "IC50", "setting": "[1]", "value": 2600, "unit": "nM"}]}
{"smiles": "CCOC(=O)C1=C(O)C(=O)N(Cc2ccccn2)C1", "values": [{"measurement": "IC50", "setting": "[1]", "value": 440, "unit": "nM"}]}
{"smiles": "CCOC(=O)C1=C(O)C(=O)N(Cc2ccc(Cl)cc2)C1", "values": [{"measurement": "IC50", "setting": "[1]", "value": 310, "unit": "nM"}]}
{"smiles": "CC(/C=C1\\SC(=S)N(CC(=O)O)C1=O)=C\\c1ccccc1", "values": [{"measurement": "IC50", "setting": "[3]", "value": 1500, "unit": "nM"}]}
{"smiles": "CCOC(=O)C1=C(O)C(=O)N(Cc2cccc3ccccc23)C1", "values": [{"measurement": "IC50", "setting": "[1]", "value": 2300, "unit": "nM"}]}
{"smiles": "CCOC(=O)C1=C(O)C(=O)N([C@@H](C)c2ccccc2)C1", "values": [{"measurement": "IC50", "setting": "[1]", "value": 1200, "unit": "nM"}]}
{"smiles": "COc1ccc2c(C(=S)N(C)CC(=O)O)cccc2c1C(F)(F)F", "note": "[TOLRESTAT]", "values": [{"measurement": "IC50", "setting": "[4]", "value": 29, "unit": "nM"}]}
{"smiles": "CCOC(=O)C1C(=O)C(=O)NC12CCOc1ccc(F)cc12", "note": "(configuration not stated)", "values": [{"measurement": "IC50", "setting": "[4]", "value": 910, "unit": "nM"}, {"measurement": "Selectivity ratio", "setting": "[13]", "value": "> 200"}, {"measurement": "inhibition", "setting": "[10]", "value": 11, "unit": "%"}]}
{"smiles": "CCOC(=O)C1=C(O)C(=O)N(Cc2ccccc2Cl)C1", "values": [{"measurement": "IC50", "setting": "[1]", "value": 2300, "unit": "nM"}]}
{"smiles": "CCOC(=O)C1=C(O)C(=O)N(Cc2ccccc2)C1", "values": [{"measurement": "Inhibition", "setting": "[8]", "value": "51% and 42%"}, {"measurement": "IC50", "setting": "[1]", "value": 260, "unit": "nM"}, {"measurement": "inhibition", "setting": "[10]", "value": 2, "unit": "%"}]}
{"smiles": "CCOC(=O)C1=C(O)C(=O)N(C2c3ccccc3-c3ccccc32)C1", "values": [{"measurement": "IC50", "setting": "[1]", "value": 300, "unit": "nM"}]}
{"smiles": "CCOC(=O)C1=C(O)C(=O)N(Cc2ccc(OC)cc2)C1", "values": [{"measurement": "IC50", "setting": "[1]", "value": 410, "unit": "nM"}]}
{"smiles": "CC(C)(C)OC(=O)C1=C(O)C(=O)N(Cc2ccccc2)C1", "values": [{"measurement": "inhibition", "setting": "[6]", "value": 27, "unit": "%"}]}
{"smiles": "CCOC(=O)C1=C(O)C(=O)N(CCc2ccccc2)C1", "values": [{"measurement": "IC50", "setting": "[1]", "value": 2500, "unit": "nM"}]}
{"smiles": "CCOC(=O)C1=C(O)C(=O)N(CC2CCCCC2)C1", "values": [{"measurement": "inhibition", "setting": "[6]", "value": 64, "unit": "%"}]}
{"smiles": "CC1(S(=O)(=O)O)CC(=O)c2ccccc2C1=O", "note": "(configuration not stated) [MENADIONE SULFUROUS ACID]", "values": [{"measurement": "IC50", "setting": "[3]", "value": 490000, "unit": "nM"}, {"measurement": "IC50", "setting": "[4]", "value": 82000, "unit": "nM"}, {"measurement": "Selectivity ratio", "setting": "[5]", "value": 6}]}
{"smiles": "O=C(O)Cc1nn(Cc2ccc(Br)cc2F)c(=O)c2ccccc12", "note": "[PONALRESTAT]", "values": [{"measurement": "IC50", "setting": "[3]", "value": 2000, "unit": "nM"}, {"measurement": "IC50", "setting": "[4]", "value": 28, "unit": "nM"}, {"measurement": "Selectivity ratio", "setting": "[5]", "value": 71.4}]}
